How the values were obtained:
[1] = Diuretic activity at 40 mg/kg (screening dose-90.1 umol/kg) in […] in a one stage experiment; T/C = urine vol of treated rats / urine vol of control rats; format: functional
Outline: (§1)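 40 mg/kg given by gavage in 25 mL/kg 0.9% saline with 0.5% (carboxymethyl)cellulose. Four rats per agent, two per metabolism cage; 20 controls; 5 h urine. T/C = treated/control urine volume. Stage-1 T/C of 1.66 or more leads to stage 2; product T/C1·T/C2 of 3.34 or more counts as active.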

[2] = tested on: Rattus norvegicus; assay: Mean excretion of chloride in conscious rats at a dose of 3.0 mg/kg given orally; format: ADME, organism-based; set-up: dose 3 mg/kg, route oral; conditions: in vivo, po
Outline: (§2)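 Secondary dose-response in male Sprague-Dawley rats (~160 g), fasted and hydrated as in the primary screen. Oral gavage at 0.3-100 mg/kg in 25 mL/kg saline/0.5% CMC, three cages of two rats per dose. Urine collected 5 h; Na, K, Cl, HCO3 measured. Values are mean excretion (mequiv), compared with controls at P < 0.05.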

[3] = tested on: Rattus norvegicus; assay: Mean excretion of potassium in conscious rats at a dose of 100 mg/kg given orally; format: ADME, organism-based; set-up: dose 100 mg/kg, route oral; conditions: in vivo, po; outline: as §2
[4] = tested on: Rattus norvegicus; assay: Mean excretion of sodium in conscious rats at a dose of 0.3 mg/kg given orally; format: ADME, organism-based; set-up: dose 0.3 mg/kg, route oral; conditions: in vivo, po
Outline: (§3)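 Male Sprague-Dawley rats, about 160 g, fasted 24 h and water withheld 1 1/2 h beforehand; food and water withheld during the test. Dosing by gavage with 25 mL/kg 0.9% saline containing 0.5% (carboxymethyl)cellulose, agent dissolved or suspended. Three cages of two rats each per dose, held in metabolism cages. Urine collected over 5 h. Volume given in mL, Na+ in mequiv. Significance versus control at P < 0.05.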

[5] = tested on: Rattus norvegicus; assay: Mean excretion of sodium in conscious rats at a dose of 3.0 mg/kg given orally; format: ADME, organism-based; set-up: dose 3 mg/kg, route oral; conditions: in vivo, po; outline: as §3
[6] = organism: Rattus norvegicus; assay: […]; format: ADME, organism-based, Urine; set-up: dose 0.3 mg/kg, route oral; conditions: in vivo, po, 0.3 mg/kg
Outline: (§4)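 Dose-response test in male Sprague-Dawley rats of about 160 g, fasted 24 h, with water withheld 1½ h before and during the test. Each rat got a single gavage of 25 mL/kg 0.9% saline with 0.5% carboxymethylcellulose carrying the agent (0.3–100 mg/kg range). Rats were housed two per metabolism cage, and urine was collected for 5 h. Mean urine volume (mL) was compared with controls (P < 0.05).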

[7] = tested on: Rattus norvegicus; assay: Mean excretion of sodium in conscious rats at a dose of 30 mg/kg given orally; format: ADME, organism-based; set-up: dose 30 mg/kg, route oral; conditions: in vivo, po; outline: as §3
[8] = tested on: Rattus norvegicus; assay: Mean excretion of […] in conscious rats at a dose of 1.0 mg/kg given orally; format: ADME, organism-based; set-up: dose 1 mg/kg, route oral; conditions: in vivo, po; outline: as §3
[9] = tested on: Rattus norvegicus; assay: Mean excretion of chloride in conscious rats at a dose of 1.0 mg/kg given orally; format: ADME, organism-based; set-up: dose 1 mg/kg, route oral; conditions: in vivo, po; outline: as §2
[10] = tested on: Rattus norvegicus; assay: Mean excretion of chloride in conscious rats at a dose of 30 mg/kg given orally; format: ADME, organism-based; set-up: dose 30 mg/kg, route oral; conditions: in vivo, po; outline: as §2
[11] = tested on: Rattus norvegicus; assay: Mean excretion of potassium in conscious rats at a dose of 1.0 mg/kg given orally; format: ADME, organism-based; set-up: dose 1 mg/kg, route oral; conditions: in vivo, po; outline: as §2
[12] = organism: Rattus norvegicus; assay: […]; format: ADME, organism-based, Urine; set-up: dose 1 mg/kg, route oral; conditions: in vivo, po, 1 mg/kg; outline: as §4
[13] = tested on: Rattus norvegicus; assay: Mean excretion of chloride in conscious rats at a dose of 10 mg/kg given orally; format: ADME, organism-based; set-up: dose 10 mg/kg, route oral; conditions: in vivo, po; outline: as §2
[14] = organism: Rattus norvegicus; assay: […]; format: ADME, organism-based, Urine; set-up: dose 30 mg/kg, route oral; conditions: in vivo, po, 30 mg/kg; outline: as §3
[15] = organism: Rattus norvegicus; assay: […]; format: ADME, organism-based, Urine; set-up: dose 100 mg/kg, route oral; conditions: in vivo, po, 100 mg/kg; outline: as §3
[16] = tested on: Rattus norvegicus; assay: Mean excretion of sodium in conscious rats at a dose of 10 mg/kg given orally; format: ADME, organism-based; set-up: dose 10 mg/kg, route oral; conditions: in vivo, po; outline: as §3
[17] = organism: Rattus norvegicus; assay: […]; format: ADME, organism-based, Urine; set-up: dose 10 mg/kg, route oral; conditions: in vivo, po, 10 mg/kg; outline: as §3
[18] = organism: Rattus norvegicus; assay: […]; format: ADME, organism-based, Urine; set-up: dose 3 mg/kg, route oral; conditions: in vivo, po, 3 mg/kg; outline: as §3
[19] = Diuretic activity at 40 mg/kg (screening dose-68.7 umol/kg) in […] in a two stage experiment; T/C1.2 = urine vol of treated rats / urine vol of control rats; format: functional; outline: as §1
[20] = tested on: Rattus norvegicus; assay: Mean excretion of potassium in conscious rats at a dose of 3.0 mg/kg given orally; format: ADME, organism-based; set-up: dose 3 mg/kg, route oral; conditions: in vivo, po; outline: as §2
[21] = tested on: Rattus norvegicus; assay: Mean excretion of potassium in conscious rats at a dose of 10 mg/kg given orally; format: ADME, organism-based; set-up: dose 10 mg/kg, route oral; conditions: in vivo, po; outline: as §2
[22] = tested on: Rattus norvegicus; assay: Mean excretion of potassium in conscious rats at a dose of 0.3 mg/kg given orally; format: ADME, organism-based; set-up: dose 0.3 mg/kg, route oral; conditions: in vivo, po; outline: as §2
[23] = tested on: Rattus norvegicus; assay: Mean excretion of sodium in conscious rats at a dose of 100 mg/kg given orally; format: ADME, organism-based; set-up: dose 100 mg/kg, route oral; conditions: in vivo, po; outline: as §3
[24] = tested on: Rattus norvegicus; assay: (§5) Mean excretion of Cl- in conscious rats at a dose of 0.3 mg/kg given orally; format: ADME, organism-based, Urine; set-up: dose 0.3 mg/kg, route oral; conditions: in vivo, po; outline: as §4
[25] = tested on: Rattus norvegicus; assay: Mean excretion of potassium in conscious rats at a dose of 30 mg/kg given orally; format: ADME, organism-based; set-up: dose 30 mg/kg, route oral; conditions: in vivo, po; outline: as §2
[26] = Diuretic activity at 40 mg/kg (screening dose-68.7 umol/kg) in […] in a one stage experiment; T/C = urine vol of treated rats / urine vol of control rats; format: functional; outline: as §1
[27] = tested on: Rattus norvegicus; assay: Mean excretion of chloride in conscious rats at a dose of 100 mg/kg given orally; format: ADME, organism-based; set-up: dose 100 mg/kg, route oral; conditions: in vivo, po; outline: as §2
[28] = Diuretic activity at 40 mg/kg (screening dose-73.8 umol/kg) in […] in a one stage experiment; T/C = urine vol of treated rats / urine vol of control rats; format: functional; outline: as §1
[29] = Diuretic activity at 40 mg/kg (screening dose-73.8 umol/kg) in […] in a two stage experiment; T/C1.2 = urine vol of treated rats / urine vol of control rats; format: functional; outline: as §1
[30] = as §5; format: functional, Urine; conditions: route oral; outline: as §4
[31] = Mean excretion of Cl- in conscious rats at a dose of 1.0 mg/kg given orally; format: functional, Urine; conditions: route oral; outline: as §4

| SMILES | Mean excretion of Cl- [2] [m equiv] | Mean excretion of K+ [3] [m equiv] | Mean excretion of Na+ [4] [m equiv] | Mean excretion of Na+ [5] [m equiv] | Mean excretion of Na+ [7] [m equiv] | Mean excretion of Na+ [8] [m equiv] | Mean excretion of Cl- [9] [m equiv] | Mean excretion of Cl- [10] [m equiv] | Mean excretion of K+ [11] [m equiv] | Mean excretion of Cl- [13] [m equiv] | Mean urine volume [14] [mL] | Mean urine volume [15] [mL] | Mean excretion of Na+ [16] [m equiv] | Mean urine volume [17] [mL] | Mean urine volume [18] [mL] | Mean excretion of K+ [20] [m equiv] | Mean excretion of K+ [21] [m equiv] | Mean excretion of K+ [22] [m equiv] | Mean excretion of Na+ [23] [m equiv] | Mean excretion of K+ [25] [m equiv] | other results |
| --- | --- | --- | --- | --- | --- | --- | --- | --- | --- | --- | --- | --- | --- | --- | --- | --- | --- | --- | --- | --- | --- |
| Clc1ccc2c(c1)C(c1ccccc1)=NCc1nnc(C(CN3CCCC3)c3ccccc3)n1-2 (stereo unspecified) | – | – | – | – | – | – | – | – | – | – | – | – | – | – | – | – | – | – | – | – | T/C 1 [1]: 1.33 |
| CN(C)CCc1nnc2n1-c1ccc(Br)cc1C(c1ccccc1)=NC2 | 0.82 | 0.27 | 0.66 | 0.78 | 1 | 0.65 | 0.65 | 0.94 | 0.23 | 0.74 | 8.44 | 13 | 0.68 | 5.9 | 5.97 | 0.23 | 0.21 | 0.25 | 1.57 | 0.16 | Mean urine volume [6]: 3.99 mL; Mean urine volume [12]: 4.38 mL; T/C 1.2 [19]: 7.84; Mean excretion of Cl- [24]: 0.66 m equiv; T/C 1 [26]: 2.98; Mean excretion of Cl- [27]: 1.42 m equiv |
| I.NCC(c1ccccc1)c1nnc2n1-c1ccc(Cl)cc1C(c1ccccc1)=NC2 (stereo unspecified) | 0.73 | 0.27 | 0.77 | 0.69 | 2.01 | 0.76 | 0.79 | 1.72 | 0.32 | 1.09 | 10.47 | 8.43 | 1.08 | 6.21 | 3.92 | 0.22 | 0.27 | 0.28 | 1.63 | 0.28 | T/C 1 [28]: 2.53; Mean urine volume [6]: 4.34 mL; T/C 1.2 [29]: 5.92; Mean urine volume [12]: 4.45 mL; Mean excretion of Cl- [24]: 0.81 m equiv; Mean excretion of Cl- [27]: 1.57 m equiv |
| CN(C)CC(c1ccccc1)c1nnc2n1-c1ccccc1C(c1ccccc1)=NC2.Cl (stereo unspecified) | – | – | – | – | – | – | – | – | – | – | – | – | – | – | – | – | – | – | – | – | T/C 1 [1]: 1.48 |
| NS(=O)(=O)c1cc(C(=O)O)c(NCc2ccco2)cc1Cl [FUROSEMIDE] | – | 0.67 | 0.82 | 0.86 | 2.37 | 0.83 | – | – | 0.21 | – | 18.3 | 27.8 | 1.13 | 8.48 | 5.23 | 0.27 | 0.34 | 0.22 | 3.52 | 0.46 | Mean urine volume [30]: 4.45 mL; Mean urine volume [31]: 4.7 mL |
| NS(=O)(=O)c1cc2c(cc1Cl)NCNS2(=O)=O [HYDROCHLOROTHIAZIDE] | 1.78 | 0.36 | 1.32 | 1.66 | 1.86 | 1.59 | 1.77 | 2.03 | 0.32 | 1.91 | 10.03 | 10.61 | 1.86 | 9.24 | 8.48 | 0.34 | 0.31 | 0.26 | 1.9 | 0.3 | Mean urine volume [30]: 7.18 mL; Mean urine volume [31]: 8.87 mL; Mean excretion of Cl- [24]: 1.42 m equiv; Mean excretion of Cl- [27]: 2.09 m equiv |

Source: ChEMBL document CHEMBL1124476, “1-(2-aminoethyl)-6-aryl-4H- [1,2,4]triazolo[4,3-a][1,4]benzodiazepines with diuretic and natriuretic activity” (J Med Chem, 1989)
